Source: PubChem BioAssay
TRPC4 PAM: positive allosteric modulators of TRPC4, primary screen, cell-based, mouse TRPC4beta, HEK293 mu-opioid, Fluo-4 calcium. B-score at 10 µM. Short transient receptor potential channel 4 (Mus musculus), Q9QUQ5. 310,000 tested, 0.42% active. AID 2227, 2009. DAMGO EC20, Fluo-4 Ca2+ flux; active compounds read high;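 active means B-score of calcium response area above 5 SD of library B-scores, with initial fluorescence ratio within 5 SD of library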;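 further: B-score of integrated fluorescence ratio over time as area under calcium response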
Target sequence (Q9QUQ5 whole entry, looked up): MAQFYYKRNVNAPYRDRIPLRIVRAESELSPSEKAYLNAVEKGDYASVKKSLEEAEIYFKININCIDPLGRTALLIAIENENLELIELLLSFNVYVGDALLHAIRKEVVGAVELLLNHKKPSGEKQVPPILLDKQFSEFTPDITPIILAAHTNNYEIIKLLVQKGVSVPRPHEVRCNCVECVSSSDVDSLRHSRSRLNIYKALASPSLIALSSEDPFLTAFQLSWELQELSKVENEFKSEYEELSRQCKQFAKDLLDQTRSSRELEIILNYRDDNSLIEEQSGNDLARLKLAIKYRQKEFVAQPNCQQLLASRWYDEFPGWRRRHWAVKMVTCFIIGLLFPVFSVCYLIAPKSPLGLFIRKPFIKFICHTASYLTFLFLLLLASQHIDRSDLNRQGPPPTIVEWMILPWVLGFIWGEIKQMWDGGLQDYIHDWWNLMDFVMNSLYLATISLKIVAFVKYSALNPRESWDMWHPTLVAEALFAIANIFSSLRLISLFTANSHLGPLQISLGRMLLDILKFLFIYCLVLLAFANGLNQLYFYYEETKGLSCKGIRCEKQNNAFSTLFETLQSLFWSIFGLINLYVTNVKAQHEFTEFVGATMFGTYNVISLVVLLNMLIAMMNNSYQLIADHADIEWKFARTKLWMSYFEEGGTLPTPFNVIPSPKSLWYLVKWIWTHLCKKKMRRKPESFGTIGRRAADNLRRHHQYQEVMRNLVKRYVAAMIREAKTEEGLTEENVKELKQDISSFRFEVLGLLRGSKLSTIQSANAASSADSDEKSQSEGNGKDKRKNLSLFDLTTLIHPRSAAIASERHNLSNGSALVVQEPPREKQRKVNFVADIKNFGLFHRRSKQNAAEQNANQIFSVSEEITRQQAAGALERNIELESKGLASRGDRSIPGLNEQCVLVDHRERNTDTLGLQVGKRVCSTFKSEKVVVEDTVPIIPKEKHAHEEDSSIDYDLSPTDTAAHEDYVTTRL
TRPC4 inh: inhibitors of mouse TRPC4 channel, primary screen, Fluo4 calcium, HEK293 TRPC4beta/mu-opioid cells; 300,000 tested, 0.39% active; Short transient receptor potential channel 4 (Mus musculus), Q9QUQ5; B-score at 10 µM; AID 2247, 2010; DAMGO-evoked Fluo4 calcium flux; active compounds read low;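 active means B-score over 3 SD under the library average, no early fluorescence shift, positive overall ratio signal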
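Assay system: Stable TRPC4beta/mu-opioid receptor HEK293 cells | Reagent: DAMGO in two steps, submaximal then maximal | Compound dosing: Single concentration per test compound | Signal: Fluo4 Ca2+ flux fluorescence | Evaluation: Per-well B score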
TRPC4 agonist: activators of mouse TRPC4 channel, primary screen, Fluo4 calcium, HEK293 TRPC4beta/mu-opioid cells; AID 2237, 2010; Fluo4 calcium fluorescence; active compounds read high; 310,000 tested, 0.49% active; Short transient receptor potential channel 4 (Mus musculus), Q9QUQ5; B-score at 10 µM;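 active means B-score above 5 SD of library B-scores, and initial fluorescence ratio not above library mean plus 5 SD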;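 further: positive B-score marks a calcium rise read as TRPC4 activation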
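Material: TRPC4beta and mu-opioid receptor HEK293 stable cells | Incubation: 45 min room-temperature Fluo4 loading, 110 s read | Detection: Kinetic Fluo4 calcium fluorescence | Measure: Integrated baseline-normalised fluorescence ratio, converted to per-well B score | Benchmarks: Low control buffer alone, high control maximal DAMGO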
TRPC6 act: mouse TRPC6 channel activators, primary screen, cell-based, HEK293, membrane potential dye | HEK293-TRPC6 membrane potential dye fluorescence; active compounds read high | B-score at 10 µM | 310,000 tested, 0.13% active;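 active means B-score of the integrated fluorescence ratio above library mean plus 3 SD, and starting fluorescence ratio within library mean plus 5 SD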;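 further: higher score means more depolarization so channel activation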
TRPC6 inh: mouse TRPC6 channel inhibitors, primary screen, cell-based, HEK293, membrane potential dye; ACh-evoked depolarization; active compounds read low; 310,000 tested, 1.1% active; AID 2553, 2010; B-score at 10 µM; Short transient receptor potential channel 6 (Mus musculus), Q61143;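 active means B-score under library mean minus 3 SD, initial fluorescence not abnormally high, positive integrated signal ratio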;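 further: B-score derived from integrated fluorescence ratio over the kinetic read; more negative B-score means stronger inhibition of depolarization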
TRPC4 spec 2: second check of whether TRPC6 inhibitors also affect mouse TRPC4; shares compounds with TRPC6 inh; HEK293 TRPC4/MOR, membrane potential dye fluorescence; channel activated by saturating DAMGO dose; inhibition, % at 10 µM; 920 tested, 42% active; AID 2776;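 active means compounds whose fluorescence signal differed from control wells by over 3 SD, either direction, in both duplicate plates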
TRPC4 spec: mouse TRPC4 modulation by TRPC6 hits, confirmation, selectivity assay for TRPC6 inhibitor project, cell-based, HEK293 TRPC4/mu-opioid, membrane potential dye; shares compounds with TRPC6 inh; membrane potential fluorescence; activity change, negative = inhibition, % at 10 µM; 920 tested, 61% active; AID 2777, 2010;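 active means rise or fall in signal beyond 3 SD of buffer-only wells in both replicate plates, either sign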;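 further: integrated kinetic ratio of fluorescence range over baseline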
HEK293 MPD ctr 2-1: nonspecific membrane potential effects, parental HEK293, confirmation, counter-screen for TRPC6 inhibitor project, cell-based, second counter screen | AID 2779, 2010 | shares compounds with TRPC6 inh | 920 tested, 31% active | parental HEK293 membrane potential dye fluorescence; maximal acetylcholine challenge after compound addition | signal change vs control, % at 10 µM;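 active means membrane potential signal moving either way by over 3 SD of the maximum-effect control, in both duplicate plates, meaning non-specific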
HEK293 MPD ctr-1: membrane potential modulation in parental HEK293, confirmation, counter-screen for TRPC6 inhibitor project, cell-based; shares compounds with TRPC6 inh; parental HEK293 membrane potential dye fluorescence; membrane potential signal change, % at 10 µM; 920 tested, 60% active;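 active means membrane potential signal shifting up or down by more than 3 SD of buffer-only wells, on both duplicate plates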
HEK293 MPD ctr-2: parental HEK293 membrane potential modulation, confirmation, counter-screen for TRPC6 modulator project, cell-based | shares compounds with TRPC6 inh | membrane potential dye fluorescence | membrane potential signal change, % at 10 µM | 2,400 tested, 51% active;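 active means membrane potential signal moves up or down beyond 5 SD from buffer-only wells, on both duplicate plates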
HEK293 MPD ctr 2-2: second counter-screen for TRPC6 modulators: effect in parental HEK293 cells; shares compounds with TRPC6 inh; membrane potential dye fluorescence; after compound, maximal acetylcholine stimulation; inhibition, % at 10 µM; 2,400 tested, 14% active;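 active means membrane potential signal drops by more than 5 SD from the mean control signal, in both duplicate plates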;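 further: plate controls were acetylcholine ECmax control wells for no effect and buffer only wells for full effect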
TRPC4 ctr mod: TRPC4 modulation by TRPC6 hit compounds, confirmation, selectivity assay for TRPC6 modulator project, cell-based, HEK293 TRPC4/mu-opioid, membrane potential dye, mouse; shares compounds with TRPC6 inh; membrane potential fluorescence; percent change from control (negative = decrease, positive = increase), % at 10 µM; 2,400 tested, 69% active; AID 488927, 2010;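 active means membrane potential signal moved up or down beyond 5 SD of buffer control wells, in both duplicate plates, actives on both sides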;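 further: plate controls were assay buffer wells for no effect and DAMGO maximal-effect wells for full effect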
TRPC4 ctr inh 2: second selectivity test of TRPC6 modulators against mouse TRPC4; HEK293 TRPC4/mu-opioid, membrane potential dye fluorescence; stimulated with maximal-effect DAMGO; shares compounds with TRPC6 inh; inhibition, % at 10 µM; 2,400 tested, 55% active;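 active means drop in membrane potential signal beyond 5 SD of the control wells in both duplicate plates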;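 further: TRPC4 counter screen for TRPC6 hits run under conditions tuned for TRPC6 not TRPC4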
TRPC6 block conf: mouse TRPC6 channel inhibitors, confirmation, HEK293 cells, membrane potential dye, duplicate; shares compounds with TRPC6 inh; ACh-evoked depolarization; inhibition, % at 10 µM; 3,300 tested, 43% active; AID 488960, 2010;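 active means fluorescence ratio falls more than 5 SD below the full-stimulation control mean, in both duplicate runs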;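 further: integrated fluorescence ratio of peak minus minimum over baseline after agonist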
TRPC6 act conf: mouse TRPC6 channel activators, confirmation, HEK293 cells, membrane potential dye, duplicate; shares compounds with TRPC6 inh; HEK293-TRPC6 membrane potential dye fluorescence, FDSS; activation, % at 10 µM; 2,800 tested, 11% active; AID 488961, 2010;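 active means ratio signal rise beyond 5 SD above unstimulated control wells' mean, seen in both duplicate runs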;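 further: plate controls were buffer EC0 wells for no effect and acetylcholine ECmax response for full effect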
* marks the source's active call; other numbers are inactive results; i = inactive; nt = no result shown; ! = not active in a repeat. Most compounds without a hit are left out; they make up all but 2.3% or so of the library.

SMILES | TRPC4 PAM | TRPC4 inh | TRPC4 agonist | TRPC6 act | TRPC6 inh | HEK293 MPD ctr-2 | HEK293 MPD ctr 2-2 | TRPC4 ctr mod | TRPC4 ctr inh 2 | TRPC6 block conf | TRPC6 act conf | others
COc1ccc(NC(=O)c2ccc(C)cc2)c[n+]1[O-] | i | i | i | i | i | nt | nt | nt | nt | nt | nt
Cc1cc(C(=O)Nn2cnc3ccccc3c2=O)ccc1[N+](=O)[O-] | i | i | i | i | i | nt | nt | nt | nt | nt | nt
Nc1c2ccccc2nc2ccccc12 | i | i | i | i | -10* | nt | nt | nt | nt | 66%*! | i | TRPC4 spec 2=43%*;TRPC4 spec=-37%*;HEK293 MPD ctr 2-1=32%*;HEK293 MPD ctr-1=-420%*
O=C(CCN1C(=O)c2ccccc2C1=O)Nc1ccccc1C(F)(F)F | i | i | i | i | -7.3* | nt | nt | nt | nt | i | i | TRPC4 spec 2=i;TRPC4 spec=i;HEK293 MPD ctr 2-1=i;HEK293 MPD ctr-1=i
Cc1ccc(-c2nn(-c3cc(N4CCNCC4)ccc3[N+](=O)[O-])c(=O)c3ccccc23)cc1 | i | i | i | i | -9.6* | nt | nt | nt | nt | i | i | TRPC4 spec 2=51%*;TRPC4 spec=-11%*;HEK293 MPD ctr 2-1=i;HEK293 MPD ctr-1=i
CC(=O)N1c2ccc(S(=O)(=O)N3CCCC(C(=O)Nc4ccc(F)cc4)C3)cc2CC1C (stereo unspecified) | i | i | i | i | -5.1* | i | i | i | i | i | i
COc1ccccc1N1CCN(C(=O)CSc2nc(C)c(C)c(=O)[nH]2)CC1 | i | i | i | i | i | nt | nt | nt | nt | nt | nt
COc1ccc(S(=O)(=O)NNc2nc(C)cc(C)n2)cc1Br | i | i | i | i | i | nt | nt | nt | nt | nt | nt
O=[N+]([O-])c1ccc(-c2csc(N3CCc4ccccc4C3)n2)cc1 | i | i | i | i | i | nt | nt | nt | nt | nt | nt
Cc1cc(=S)cc(C)n1CCO | i | i | i | i | i | nt | nt | nt | nt | nt | nt
CN(C)S(=O)(=O)c1cccc(C(=O)Nc2ccc(S(=O)(=O)N3CCCC3)cc2)c1 | i | nt | i | i | -5.2* | i | i | i | i | i | i
O=C(N/N=C/c1cccnc1)c1ccc([N+](=O)[O-])cc1 | i | i | i | i | -5.3* | -196%* | i | -36%* | 30%* | i | i
CC(=O)c1ccc(S(=O)(=O)N(C)CC(=O)NCC2CCCCC2)cc1 | i | i | i | i | i | nt | nt | nt | nt | nt | nt
CC(=O)CC(=O)NC(=NC1CCCCC1)Nc1nc(C)cc(C)n1 | i | i | i | i | i | nt | nt | nt | nt | nt | nt
O=C(CCC1CCCCC1)NCCN1C2=NC[C@@H](Cc3ccccc3)N2C[C@H]1Cc1ccc(O)cc1 | i | i | i | i | -5.5* | i | i | i | i | i | i
Cc1ccc(S(=O)(=O)N2CCN3CCCC3C2)cc1 (stereo unspecified) | i | i | i | i | i | nt | nt | nt | nt | nt | nt
CC1Cc2ccccc2N1S(=O)(=O)c1cccc(C(=O)N2CCN(c3ncccn3)CC2)c1 (stereo unspecified) | i | i | i | 21* | i | 130%* | i | 86%* | 86%* | nt | 174%*
COc1ccc(N=c2cc(-c3ccc(O)cc3)oc3ccccc23)cc1 | i | i | i | i | -6.1* | -94%* | i | -28%* | 64%* | 41%* | i
COc1cc(CN2C(=S)NC(C)(C)CC2(C)O)cc(OC)c1 (stereo unspecified) | i | i | i | i | i | nt | nt | nt | nt | nt | nt
CCOC(=O)c1cnc2ccc(OCC)cc2c1NCCCN1CCOCC1 | i | i | i | i | -6.1* | i | 80%* | 21%* | 34%* | 42%* | i
Cc1ccc(-c2nnn(CC(=O)N(Cc3ccco3)C(C(=O)NC3CCCC3)c3cccs3)n2)o1 (stereo unspecified) | i | i | i | i | i | nt | nt | nt | nt | nt | nt
Cc1cc(C)n(Cc2ccc(NC(=O)c3c([N+](=O)[O-])c(C)nn3C)cc2)n1 | i | i | i | i | i | nt | nt | nt | nt | nt | nt
CCN(CC)CCCN(C(=O)c1ccc(F)cc1)c1nc(-c2ccc(OC)cc2)cs1 | i | i | i | i | -6.7* | nt | nt | nt | nt | 73%* | i | TRPC4 spec 2=33%*;TRPC4 spec=i;HEK293 MPD ctr 2-1=i;HEK293 MPD ctr-1=i
